From ChEMBL document CHEMBL4513216, “Probing the Open Global Health Chemical Diversity Library for Multistage-Active Starting Points for Next-Generation Antimalarials” (ACS Infect Dis, 2020)

experiment: Toxicity liver stage against HepG2, at 10uM; type: cell-based; set-up: test concentration 10 uM, cell line HepG2-A16-CD81EGFP; settings: human, HepG2-A16-CD81EGFP cells; read-out: INHIBITION
Method in brief: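 Uninfected HepG2-A16-CD81EGFP cells, 3 × 10^3 per well, 1536-well, plated on prespotted compound at 10 μM final, parasite-free screening media added to match infected plates; puromycin 10 μM positive, DMSO 0.5% negative; run in parallel with 48 h PbLuc assay at 37 °C, 5% CO2; viability by CellTiter-Glo luminescence, normalized to controls.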

SMILES | cytotoxicity at 10 µM [%]
Cn1ncc2c(N[C@@H]3C[C@H]4CC[C@@H]3C4)nc(-c3ccncc3)nc21 | 5.89
CN1CCN(Cc2cn3c(n2)CN(C(=O)N2CCCC2)CC3)CC1 | 3.23
O=C(O)c1cn(CC2CCCN(c3cnc4ccccc4n3)C2)nn1 (stereo unspecified) | 1.57
COC(=O)[C@H]1CN(S(C)(=O)=O)CCN1S(C)(=O)=O | -1.37
Cc1cc(NC2CCN(CC3CCCO3)CC2)n2nc(C)c(C)c2n1 (stereo unspecified) | 8.96
CCc1ccc(C(C)NC(=O)c2ccc(CS(C)(=O)=O)o2)cc1 (stereo unspecified) | -3.07
Clc1ccccc1C1(c2ccnc(CC3CC3)n2)CCNCC1 | -10.3
O=C(O)c1cccc2c(Br)cccc12 | 3.38
CC(C)c1n[nH]c(C(=O)Nc2ccnn2C(C)C)c1Br | 13.8
CCN(C)S(=O)(=O)N1CCC(C(O)c2ccc(Cl)cc2)CC1 (stereo unspecified) | 5.84
CC(C)OCc1nn(C)c2c1CCN(CC1CC1)C2 | 4.91
COc1ccc2c(c1)CCCN(C(C)C(=O)N1CCCC1)C2 (stereo unspecified) | 10.9
COc1ccc(CN2CCC3(CCCN(c4ncc(F)cn4)C3)C2)cc1 (stereo unspecified) | 62.8
Cc1cccc(Nc2nccnc2C2CCCN2CC(N)=O)n1 (stereo unspecified) | -4.16
Cc1csc(C2CCCN(C(=O)c3cc(Cl)c[nH]3)C2)n1 (stereo unspecified) | -8.21
CC(NC(=O)N(C)Cc1ccsc1)c1ccc2c(c1)NC(=O)CO2 (stereo unspecified) | -7.77
Cc1nn(C)c2nc(N(CCN(C)C)CC3CCCO3)sc12 (stereo unspecified) | -4.62
Cc1cc(CN(C)C(=O)Nc2ccccc2C)no1 | -8.75
CC(C)(C)CN1CC[C@H](c2nnc(Cc3c[nH]c4ccccc34)o2)C1 | -3.9
O=C(NCCC(=O)N1CCCc2ccccc21)c1cc(F)cc(F)c1 | -6.14
CCC(=O)N1CCc2[nH]cnc2C12CCN(C(=O)c1snnc1C)CC2 | 13.9
CSCc1nc(CCNC(=O)C(N)c2c(C)n[nH]c2C)cs1 (stereo unspecified) | -3.95
Cc1ccc(Nc2nccc(C3CN(CC(N)=O)C3)n2)nc1 | -1.91

SMILES | cytotoxicity at 10 µM [%]
O=C(c1cncc(N2CC[C@@]3(O)CCNC[C@H]3C2)n1)N1CCCC1 | -8.19
CCc1ccc(-c2noc(Cn3nc(C(N)=O)ccc3=O)n2)cc1 | -4.22
CC(C)c1nccn1C1CCCN(C(=O)CCc2cnn(C)c2)C1 (stereo unspecified) | -1.58
Cc1noc(C)c1CSCc1csc(CS(C)(=O)=O)n1 | -17
CNC(=O)c1cccc(NC(=O)NC(C)CCc2cccn2C)c1C (stereo unspecified) | -1.39
COCCN(Cc1ccoc1)C(=O)CSc1ccc(F)cc1 | 1.04
O=C(NCCn1nc2ccccn2c1=O)c1cc[nH]n1 | 3.45
CCN(CC)C(=O)N1CCN(C2=NCC(C)S2)CC1 (stereo unspecified) | -148
O=C(NCc1cccs1)C1CNCC12CCOCC2 (stereo unspecified) | -5.43
Cc1cc(=O)[nH]c(SCC(=O)N(C)CC2Cc3ccccc3CN2C)n1 (stereo unspecified) | -1.96
Cc1cc(C)c2nc(CN3CCOCC(O)C3)cc(O)c2c1 (stereo unspecified) | -3.89
COCCn1cc(NC(=O)NC(C)CCc2ccccc2)ccc1=O (stereo unspecified) | 3.4
COCCCNC(=O)C(C)(C)N(C)C1CCCC1 | -51.3
COCCN1C[C@@H]2[C@@H](OC)CCN(S(=O)(=O)c3cccnc3)[C@@H]2C1 | -71.7
CCOC(=O)NC(CNC(=O)c1cc(Cl)ccn1)CC(C)C (stereo unspecified) | 5.38
Cc1ccc(N2CCc3ncnc(C)c3CC2)nn1 | -93.6
COc1cc(N2CC[C@@H]3O[C@H](C(=O)N(C)C)C[C@@H]32)ncn1 | 1.14
c1ccc(C2CCCCN2Cc2nc(-c3cnccn3)no2)nc1 (stereo unspecified) | -8.04
Cc1cc(C(F)(F)F)nn1CCCNC(=O)C1CCCC1 | -4.93
CC(O)CN1CCN(C(=O)c2ccc(N3CCCC3)nn2)CC1 (stereo unspecified) | -17.3
O=C(NCC(O)c1ccoc1)Nc1c(F)cccc1F (stereo unspecified) | -5.86
Cc1[nH]ccc1C(=O)N1CCOCC12CCCC2 | 4.14
CC(=O)N1CC2(CCCC2)c2ccccc21 | 0.83

SMILES | cytotoxicity at 10 µM [%]
COc1ccnc(C(=O)N2CCCC(c3noc(C)n3)C2)c1 (stereo unspecified) | -4.64
CN(Cc1n[nH]c2c1CCCC2)C(=O)c1cccc(CCC(C)(C)O)c1 | -3.87
COCc1nn(C)c2c1CCN(Cc1cnn(C)c1)C2 | -4.37
c1cnc(N2CCC3(COCCN(CC4CCOCC4)C3)C2)nc1 (stereo unspecified) | -1.56
Cc1cc(C)c(CNC(=O)N(C)Cc2nnc3n2CCC3)c(=O)[nH]1 | -10.5
Cc1ccc(-c2nc3cc(S(=O)(=O)N4CCCC4)ccc3n2C)o1 | 1.38
COCCNc1ccccc1CNC(=O)C1CCCOC1 (stereo unspecified) | -8.3
CCN(Cc1nc(Cc2ccccc2)no1)C1CC1 | 6.26
O=C(CN1CCCC1=O)NCc1cccnc1Oc1ccc(F)c(F)c1 | 1.87
O=C(c1ccco1)N1CCN2C[C@H](OCc3cccnc3)C[C@H]2C1 | -77
Cc1ccc(N2C[C@@H]3CN(Cc4ccsc4)CCO[C@@H]3C2)nn1 | 3.32
COC(=O)c1ccc2ccn(CC3CCCN(C)C3)c(=O)c2c1 (stereo unspecified) | -16.1
Cc1noc(C)c1CN(C)C(=O)CCOc1ccc(Cl)cc1 | -2.51
COc1ccnc(N2CCN(C(=O)Cc3ccn(C(C)C)n3)CC2)n1 | -16.2
CC(C)NC(=O)NC[C@H]1OC[C@@H](NCc2ccc(F)cc2)[C@@H]1O | 2.07
CC(=O)N1CCN(C(C)c2nnc(CC(C)C)o2)CC1 (stereo unspecified) | 6.88
Cc1noc(C)c1CN1CCN(Cc2nccn2C)CC1 | -4.93
CN(C)C(=O)c1ccc(OC2CCOCC2)cc1 | -2
COc1nc2ccn(CCc3cnccn3)c(=O)c2cc1C#N | 54.1
O=C(c1cccnn1)N1C[C@@H]2CC[C@H](Oc3cccc(F)c3)[C@@H]2C1 | -13.6
CNS(=O)(=O)c1ccccc1N1CCN(C(C)C(N)=O)CC1 (stereo unspecified) | 4.87
O=C(C1CCCO1)N1CCC2(CC1)COCCN2CC1CC1 (stereo unspecified) | 2.79
CC(NC(=O)c1cccnc1N(C)C)c1ccccc1Cl (stereo unspecified) | -4.97

SMILES | cytotoxicity at 10 µM [%]
CCOCCC1(CNC(=O)c2ccncc2)CCC1 | 4.11
O=C(NC1(c2nnn(CC3CCCO3)n2)CCCC1)c1ccccc1 (stereo unspecified) | 13.2
Cc1cc(C)c2c(NCc3nncn3C3CCCCC3)ncnc2n1 | -0.404
CCC(Nc1nc(CCN)nc2ccccc12)c1cc(C)ccn1 (stereo unspecified) | -12.9
CNC(=O)[C@@]12CCO[C@@H]1CCN(Cc1cccc(C)c1)C2 | -78.4
Cc1cccnc1NC(=O)NCc1cccnc1OC(C)C | -8.75
O=C(c1coc(CN2CCN(c3ccccc3F)CC2)n1)N1CC=CC1 | -3.06
COC(=O)CNC(=O)c1ccn(-c2ccc(Cl)c(Cl)c2)n1 | -8.77
O=C(CCc1ccccn1)N1CCN(C(=O)CC2CCCCC2)CC1 | -1.8
CC(=O)N(Cc1noc(C)n1)C1CCN(Cc2ccccc2C#N)C1 (stereo unspecified) | -1.76
CCC(CNC(=O)c1ccc(Br)o1)N1CCc2ccccc2C1 (stereo unspecified) | -20.5
O=C(c1cc(-n2cccn2)ccc1Cl)N1CCCC(N2CCCC2)C1 (stereo unspecified) | 1.86
CCOc1cc(NC(=O)N2CCC(c3nnc[nH]3)CC2)ccc1C | 14.5
O=c1[nH]c2cn(-c3ccc(Cl)cc3)c(=O)n2[nH]1 | 2.43
O=C(c1ncccn1)N1CCC[C@]2(C[C@@H](OCC3CC3)CO2)C1 | -89.7
CC(C)c1cc(C(=O)N2CCCC2c2nc(-c3ccccc3)no2)[nH]n1 (stereo unspecified) | -4.5
O=C(Cn1ccnc1)N1C[C@@H]2CC[C@H](Oc3ccccc3F)[C@@H]2C1 | -28.9
NC(=O)C1CCN(C(=O)c2ccccc2OCc2ccccc2Cl)CC1 | -9.4
CN(C)C(CNC(=O)c1nc(N2CCOCC2)ncc1Cl)c1cccs1 (stereo unspecified) | 8.26
CC(NC(=O)CCCOc1ccccc1)c1nnc2n1CCCCC2 (stereo unspecified) | -9.51
CCC1(CO)CCN(C(=O)c2cc(COc3ccccc3F)[nH]n2)CC1 | 4.45
CS(=O)(=O)CCC(=O)N1CCC(c2cccc(F)c2)C1 (stereo unspecified) | 3.71
CN(Cc1cc2n(n1)CCNC2)Cc1n[nH]c2c1CCCCC2 | -6.32

SMILES | cytotoxicity at 10 µM [%]
Cc1c(Cl)cccc1N1CC(c2nnc(N)s2)CC1=O (stereo unspecified) | 7.38
Cc1cccc(CN2CC[C@H]3C[C@H](C)O[C@@H]3C2)n1 | -78.6
CCCN1CCN(Cc2cccc(OC(C)C)c2)[C@H]2CS(=O)(=O)C[C@H]21 | 4.77
CN(C)S(=O)(=O)Nc1ccc(-n2nncc2C(F)(F)F)cc1 | -2.64
COCCN(CCOC)C(=O)c1sc(C)nc1C | 2.16
Cc1cccc(NC(=O)c2nn(C3CCS(=O)(=O)C3)c3c2CCCC3)n1 (stereo unspecified) | 10.5
Cc1nc(NC(=O)CCOCC(F)(F)F)ccc1Br | 6.27
CC(C#N)CN(C)Cc1ccc(Cl)c2cccnc12 (stereo unspecified) | -40.4
CCn1ccnc1CN1CCCN(C(=O)COC2CCCC2)CC1 | -6.58
CC(C)C1CN(C(=O)c2ccc3nccnc3c2)CCS1 (stereo unspecified) | 5.02
CN1CCCN(C(=O)c2cc3c(s2)CCN3C(=O)C2CC2)CC1 | 6.74
CSCc1noc(CNC(=O)[C@H]2CNC[C@@H](C(=O)N3CCCC3)C2)n1 | 2.79
COc1ccc(C2CCCN2Cc2nnnn2C2CC2)cc1OC (stereo unspecified) | 2.49
CS(=O)(=O)NCc1cncc2c1CCN(CC1CCOC1)C2 (stereo unspecified) | 12.7
CCOCC1CN(C(=O)c2cccnc2)Cc2cnn(C)c21 (stereo unspecified) | -1.28
CCS(=O)(=O)N1Cc2ncn(CC3CC3)c2C(COCC2CC2)C1 (stereo unspecified) | 0.822
CCn1c(-c2ccccc2)nn(CC(=O)NCCc2ccc(C)o2)c1=O | -0.545
CCC1(CC)CC(=O)N(CC(O)c2ccc(F)cc2)C1=O (stereo unspecified) | -0.438
CSc1ccc(C(CNC(=O)C2CC2)N2CCc3sccc3C2)cc1 (stereo unspecified) | -5.31
